We go through 28 molecules from ChEMBL document CHEMBL3425438, “Investigation of (E)-3-[4-(2-Oxo-3-aryl-chromen-4-yl)oxyphenyl]acrylic Acids as Oral Selective Estrogen Receptor Down-Regulators” (J Med Chem, 2015).

Converted amounts (≈) assume the structure as drawn. Where only a bound is given, the exact number is not on record here.

The nature of data set [1]: Intrinsic clearance in rat hepatocytes measured per 10^6 cells. It is filed as ADME, cell-based, Hepatocyte. The conditions noted are these: read-out: CLH.
Data set [2] is described as follows: Thermodynamic solubility of the compound in 0.1 M aqueous phosphate buffer at 25 degC at pH 7.4 after 24 hrs. To be noted: read-out: Therm_solubility. It is filed as physicochemical.
Data set [3] has as its target Voltage-gated inwardly rectifying potassium channel KCNH2 (Homo sapiens, UniProt Q12809). As to the kind of experiment: Inhibition of hERG channel by electrophysiology. It is filed as toxicity. (In general: The hERG channel carries a current that helps repolarise heart muscle cells.)
Data set [4] in a line: Free plasma concentration in rat by LC-UV-MS analysis. Type of data set: ADME, cell-free. The method in brief:
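Equilibrium dialysis in plasma of the matching species at 37 °C; free and bound concentrations quantified by LC-UV-MS; reported as % free.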

The nature of data set [5]: Octanol-buffer partition coefficient, log D of the compound at ratio of 1:100 at pH 7.4 by shake-flask method. Type of data set: physicochemical.
Data set [6] has as its target T1, Estrogen receptor (Homo sapiens, UniProt P03372).
T1 sequence (P03372 whole entry): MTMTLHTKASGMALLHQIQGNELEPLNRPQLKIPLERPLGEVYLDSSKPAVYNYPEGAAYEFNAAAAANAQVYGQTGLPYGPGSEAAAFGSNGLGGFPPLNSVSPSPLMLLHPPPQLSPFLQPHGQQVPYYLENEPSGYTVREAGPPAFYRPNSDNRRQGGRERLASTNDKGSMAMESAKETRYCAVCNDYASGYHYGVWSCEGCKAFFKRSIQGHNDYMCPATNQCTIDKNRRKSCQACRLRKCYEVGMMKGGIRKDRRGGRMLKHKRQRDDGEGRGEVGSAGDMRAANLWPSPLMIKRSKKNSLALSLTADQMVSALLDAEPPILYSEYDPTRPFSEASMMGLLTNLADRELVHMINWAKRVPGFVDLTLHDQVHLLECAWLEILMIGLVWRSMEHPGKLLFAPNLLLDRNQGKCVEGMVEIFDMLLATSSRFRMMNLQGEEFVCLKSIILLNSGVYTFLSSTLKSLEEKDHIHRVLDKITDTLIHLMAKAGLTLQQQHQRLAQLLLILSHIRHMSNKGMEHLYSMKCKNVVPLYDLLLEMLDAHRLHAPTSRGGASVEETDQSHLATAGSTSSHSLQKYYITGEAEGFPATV
In words: Binding affinity to ER alpha (unknown origin) by LanthaScreen TR-FRET competitive binding assay. The method, boiled down: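 LanthaScreen TR-FRET ERα competitive binding; 12-point half-log concentration response; TR-FRET emission ratio read on microplate reader; IC50 reported.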
Background: In TR-FRET formats the signal depends on donor and acceptor labels being close together.

Data set [7] can be described thus: Dissociation constant, pKa of the compound by potentiometric analysis […] phenol. It is filed as physicochemical. The method in brief: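 pKa (acid and phenol) by potentiometric titration.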
A short description of data set [8]: Intrinsic clearance in human hepatocytes measured per 10^6 cells. It is filed as ADME, cell-based, Hepatocyte. To be noted: read-out: CLH.
Data set [9] has as its target T1, Estrogen receptor. In words: Suppression of ER alpha in human MCF7 cells after 24 hrs by immunostaining analysis. Type of data set: cell-based.

Voltage-gated inwardly rectifying potassium channel KCNH2, sequence (Q12809 whole entry): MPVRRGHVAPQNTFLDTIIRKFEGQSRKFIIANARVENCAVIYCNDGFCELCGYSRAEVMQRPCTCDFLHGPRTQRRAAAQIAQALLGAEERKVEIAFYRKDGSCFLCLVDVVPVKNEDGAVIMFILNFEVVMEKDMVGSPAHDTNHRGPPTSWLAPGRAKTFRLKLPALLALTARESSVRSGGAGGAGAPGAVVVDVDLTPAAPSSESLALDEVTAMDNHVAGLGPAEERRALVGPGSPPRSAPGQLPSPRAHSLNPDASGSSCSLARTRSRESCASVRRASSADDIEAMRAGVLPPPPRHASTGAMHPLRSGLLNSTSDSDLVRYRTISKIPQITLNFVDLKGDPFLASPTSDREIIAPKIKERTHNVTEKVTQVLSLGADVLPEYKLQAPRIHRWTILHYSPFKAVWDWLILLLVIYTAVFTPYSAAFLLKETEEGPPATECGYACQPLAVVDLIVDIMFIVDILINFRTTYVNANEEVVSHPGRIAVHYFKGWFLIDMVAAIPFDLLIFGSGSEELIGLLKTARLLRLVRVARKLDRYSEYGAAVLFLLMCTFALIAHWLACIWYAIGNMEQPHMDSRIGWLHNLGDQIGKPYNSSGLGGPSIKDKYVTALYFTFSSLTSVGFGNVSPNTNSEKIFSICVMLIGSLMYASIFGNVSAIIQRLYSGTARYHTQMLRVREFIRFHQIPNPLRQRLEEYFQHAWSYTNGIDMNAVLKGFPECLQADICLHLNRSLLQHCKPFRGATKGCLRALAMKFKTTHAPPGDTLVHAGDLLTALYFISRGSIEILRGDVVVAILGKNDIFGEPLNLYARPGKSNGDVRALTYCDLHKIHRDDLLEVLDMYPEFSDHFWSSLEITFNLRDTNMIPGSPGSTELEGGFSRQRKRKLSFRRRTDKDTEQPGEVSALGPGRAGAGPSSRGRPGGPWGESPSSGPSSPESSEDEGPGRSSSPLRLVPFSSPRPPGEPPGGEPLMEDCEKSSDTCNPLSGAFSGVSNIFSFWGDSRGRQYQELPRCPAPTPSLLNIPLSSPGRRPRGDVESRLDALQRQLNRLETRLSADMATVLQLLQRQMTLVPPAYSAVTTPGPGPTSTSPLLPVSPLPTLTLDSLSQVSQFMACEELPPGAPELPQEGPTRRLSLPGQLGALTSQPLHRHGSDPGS

In general, IC50 refers to the point on the concentration scale where inhibition reaches its midpoint. Lower therefore signals inhibition by little substance. Broadly, the fraction unbound is free concentration divided by total concentration. Consider `CC/C(=C(\c1ccc(O)cc1)c1ccc(/C=C/C(=O)O)cc1)c1ccccc1`, for which the hepatocyte CLint in [1] came out at 12 µL/min/1e6 cells. In addition, the solubility thermodynamic at 24 h in [2] was 200 µM (≈ 74.1 µg/mL). The IC50 in [3] was above 100000 nM. In addition, in [4], the fraction unbound came out at 0.0009.
Broadly, the logD is the decadic logarithm of the distribution of all forms, ionised or not, between an organic phase and buffer at a given pH. One may read the pKa as the negative logarithm of the acid dissociation constant. As to `Cc1cc2c(Cc3ccc(/C=C/C(=O)O)cc3)c(-c3ccc(OC(F)(F)F)cc3)c(=O)oc2cc1O`, the hepatocyte CLint in data set [1] turned out to be 37 µL/min/1e6 cells; in [8] it was 17 µL/min/1e6 cells. The logD in data set [5] turned out to be 3.1. Moreover, the figures for the IC50 at Estrogen receptor [6] and against Estrogen receptor [9] were 10 nM and 320 nM, respectively. In addition, the pKa in data set [7] was determined as 7.6.
As to `Cc1cccc(-c2c(Cc3ccc(/C=C/C(=O)O)cc3)c3ccc(O)cc3oc2=O)c1`, the logD in data set [5] amounted to 2.2. Further, the half-maximal inhibitory concentration (IC50) on Estrogen receptor [6] came to 17 nM; against Estrogen receptor [9], 3090 nM.
As for `COc1cccc(-c2c(Cc3ccc(/C=C/C(=O)O)cc3)c3ccc(O)cc3oc2=O)c1`, the logD in data set [5] turned out to be 1.9. Besides, the IC50 on Estrogen receptor [6] is 41 nM; at Estrogen receptor [9], 5640 nM.
Turning to `O=C(O)/C=C/c1ccc(Cc2c(-c3cccc(OC(F)(F)F)c3)c(=O)oc3cc(O)ccc23)cc1`, in [5], the logD stood at 2.9. The IC50 came out at 5.9 nM on Estrogen receptor [6] and 1710 nM at Estrogen receptor [9].
For `O=C(O)/C=C/c1ccc(Cc2c(-c3ccc(Cl)cc3)c(=O)oc3cc(O)ccc23)cc1` the same measures were 2.4, 3.7 nM and 471 nM.
On to `O=C(O)/C=C/c1ccc(Cc2c(-c3ccc(C(F)(F)F)cc3)c(=O)oc3cc(O)ccc23)cc1`, for which the logD in [5] was 2.6. Further, the IC50 at Estrogen receptor [6] is 4.6 nM; against Estrogen receptor [9], 531 nM.
For `COc1ccc(-c2c(Cc3ccc(/C=C/C(=O)O)cc3)c3ccc(O)cc3oc2=O)cc1` the same measures were 1.9, 3.8 nM and 350 nM.
Turning to `O=C(O)/C=C/c1ccc(Cc2c(-c3ccc(OC(F)(F)F)cc3)c(=O)oc3cc(O)ccc23)cc1`, the hepatocyte CLint was found to be 40 µL/min/1e6 cells in [1] and 9 µL/min/1e6 cells in data set [8]. The logD in data set [5] came to 2.8. Moreover, the figures for the IC50 on Estrogen receptor [6] and at Estrogen receptor [9] were 1.6 nM and 52 nM, respectively. Besides, the pKa in [7] was found to be 8.7.
In the case of `O=C(O)/C=C/c1ccc(Cc2c(-c3ccc(F)cc3F)c(=O)oc3cc(O)ccc23)cc1`, in data set [5], the logD is 1.7. Further, the IC50 on Estrogen receptor [6] came out at 3 nM; at Estrogen receptor [9] it was 660 nM.
For the molecule `O=C(O)/C=C/c1ccc(Cc2c(-c3ccc(F)cc3Cl)c(=O)oc3cc(O)ccc23)cc1`, the IC50 on Estrogen receptor [6] came to 2.2 nM; on Estrogen receptor [9] it was 178 nM.
As for `COc1cc(F)ccc1-c1c(Cc2ccc(/C=C/C(=O)O)cc2)c2ccc(O)cc2oc1=O`, the pH-dependent lipophilicity (logD) in [5] was 1.8. The figures for the IC50 at Estrogen receptor [6] and at Estrogen receptor [9] were 11 nM and 2260 nM, respectively.
As for `Cc1cc(F)ccc1-c1c(Cc2ccc(/C=C/C(=O)O)cc2)c2ccc(O)cc2oc1=O`, the hepatocyte CLint in data set [1] turned out to be 81 µL/min/1e6 cells; in data set [8], 11 µL/min/1e6 cells. Moreover, the log distribution coefficient (logD) in data set [5] is 2.1. For the same molecule, the IC50 was found to be 3.9 nM on Estrogen receptor [6] and 117 nM on Estrogen receptor [9]. For the same molecule, in data set [7], the pKa turned out to be 7.7.
Regarding `Cc1cc(Cl)ccc1-c1c(Cc2ccc(/C=C/C(=O)O)cc2)c2ccc(O)cc2oc1=O`, the IC50 was 1.5 nM at Estrogen receptor [6] and 30 nM on Estrogen receptor [9].
Take `Cc1cc(OC(F)(F)F)ccc1-c1c(Cc2ccc(/C=C/C(=O)O)cc2)c2ccc(O)cc2oc1=O`: the pH-dependent lipophilicity (logD) in data set [5] turned out to be 3.1. Moreover, the IC50 on Estrogen receptor [6] turned out to be 1 nM; against Estrogen receptor [9], 7 nM.
For `Cc1cc(F)ccc1-c1c(-c2ccc(/C=C/C(=O)O)cc2)c2ccc(O)cc2oc1=O` the same measures were 2, 5.8 nM and 256 nM.
For `Cc1cc(F)ccc1-c1c(Nc2ccc(/C=C/C(=O)O)cc2)c2ccc(O)cc2oc1=O` the same measures were 1.3, 25 nM and 1450 nM.
For `Cc1cc(F)ccc1-c1c(N(C)c2ccc(/C=C/C(=O)O)cc2)c2ccc(O)cc2oc1=O` the same measures were 2.3, 9.9 nM and 60 nM.
As for `Cc1cc(F)ccc1-c1c(Oc2ccc(/C=C/C(=O)O)cc2)c2cc(F)c(O)cc2oc1=O`, the hepatocyte CLint in [1] came to 84 µL/min/1e6 cells; in data set [8], 28 µL/min/1e6 cells. Besides, the logD in data set [5] was 0.8. For the same molecule, the IC50 at Estrogen receptor [6] was 7.4 nM; on Estrogen receptor [9], above 3000 nM. In addition, in [7], the pKa was determined as 5.8.
With `Cc1cc(F)ccc1-c1c(Oc2ccc(/C=C/C(=O)O)cc2)c2ccc(O)c(F)c2oc1=O`, the hepatocyte CLint in data set [1] is 33 µL/min/1e6 cells; in [8] it was 11 µL/min/1e6 cells. Also, the logD in [5] is 0.6. For the same molecule, the half-maximal inhibitory concentration (IC50) was determined as 3.2 nM at Estrogen receptor [6] and 509 nM against Estrogen receptor [9]. Also, in [7], the pKa came out at 6.1.
Turning to `Cc1c(O)ccc2c(Cc3ccc(/C=C/C(=O)O)cc3)c(-c3ccc(OC(F)(F)F)cc3)c(=O)oc12`, the hepatocyte CLint is 39 µL/min/1e6 cells in [1] and 20 µL/min/1e6 cells in data set [8]. The logD in [5] was 3.4. Further, the IC50 on Estrogen receptor [6] is 280 nM; against Estrogen receptor [9], 5840 nM. Besides, the pKa in [7] was 8.5.
Consider `O=C(O)/C=C/c1ccc(Cc2c(-c3ccc(OC(F)(F)F)cc3)c(=O)oc3ccccc23)cc1`, for which the hepatocyte CLint in data set [1] came to 20 µL/min/1e6 cells; in [8], 8 µL/min/1e6 cells. In data set [5], the pH-dependent lipophilicity (logD) stood at 2.8. For the same molecule, the IC50 was determined as 360 nM on Estrogen receptor [6] and 1300 nM against Estrogen receptor [9].
For `Cc1cc(F)ccc1-c1c(Cc2ccc(/C=C/C(=O)O)cc2)c2ccc(C(F)F)cc2oc1=O` the same measures were 16 µL/min/1e6 cells, below 3 µL/min/1e6 cells, 2.2, 390 nM and above 2150 nM.
As for `COc1ccc2c(Cc3ccc(/C=C/C(=O)O)cc3)c(-c3ccc(OC(F)(F)F)cc3)c(=O)oc2c1`, the hepatocyte CLint in [1] and in [8] was 23 µL/min/1e6 cells throughout. The logD in [5] stood at 3. In addition, the IC50 at Estrogen receptor [6] amounted to 1100 nM; against Estrogen receptor [9] it was 3600 nM.
As to `O=C(O)/C=C/c1ccc(Cc2c(-c3ccc(OC(F)(F)F)cc3)c(=O)oc3cc(F)ccc23)cc1`, in data set [1], the hepatocyte CLint stood at 4.4 µL/min/1e6 cells. For the same molecule, the logD in [5] was 2.5. In addition, the values for the IC50 at Estrogen receptor [6] and at Estrogen receptor [9] were 5800 nM and 10600 nM, respectively.
Consider `Cc1cc(OC(F)(F)F)ccc1-c1c(Oc2ccc(/C=C/C(=O)O)cc2)c2ccc(C(F)F)cc2oc1=O`, for which the hepatocyte CLint in data set [1] came to 3 µL/min/1e6 cells; in data set [8] it was 11 µL/min/1e6 cells. The logD in data set [5] was determined as 3. The IC50 turned out to be 50 nM on Estrogen receptor [6] and 506 nM against Estrogen receptor [9].
Regarding `CCOc1ccc2c(Oc3ccc(/C=C/C(=O)O)cc3)c(-c3ccc(OC(F)(F)F)cc3C)c(=O)oc2c1`, the results for the hepatocyte CLint in [1] and in data set [8] were 21 µL/min/1e6 cells and 20 µL/min/1e6 cells, respectively. The IC50 at Estrogen receptor [6] came to 50 nM; at Estrogen receptor [9], 253 nM.
As for `Cc1cc(F)ccc1-c1c(Cc2ccc(/C=C/C(=O)O)cc2)c2ccc(N)cc2oc1=O`, the hepatocyte CLint in [1] came out at 18 µL/min/1e6 cells; in data set [8], 10 µL/min/1e6 cells. For the same molecule, in [5], the logD came out at 1.7. On Estrogen receptor [9], this molecule showed an IC50 of 1380 nM.
